Screening results: PubChem, several laboratories
ARFGAP1 inhibitor = rat ARFGAP1 inhibition | 0.26% of 360,000 active | Arfgap1-stimulated ARF1 GTP hydrolysis, GDP FP detection | Q62848 | inhibition, % at 16.5 µM | AID 651572;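 active = inhibition above a per-plate limit, mean inhibition of low control wells plus 3 SD, cut at about 25% in these data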;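 also: 0% = DMSO wells with enzyme and 100% = wells lacking Arfgap1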
Target sequence (Q62848 1-136 limits assumed): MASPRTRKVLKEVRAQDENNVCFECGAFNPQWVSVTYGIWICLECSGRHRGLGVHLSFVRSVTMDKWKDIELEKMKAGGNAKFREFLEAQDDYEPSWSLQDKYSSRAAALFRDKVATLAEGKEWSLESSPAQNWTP
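Material: rat Arfgap1 GAP domain (His6, aa 1-136), purified enzyme. Also added: human ARF1(Δ1-17)-GTP substrate. Compound dosing: 16.5 µM single point, 1.26% DMSO. Timing: enzyme reaction 120 min at 25 °C after 20 min preincubation. Signal: GDP detection by fluorescence polarization. Read-out basis: percent inhibition of GAP-stimulated GDP formation, scaled between DMSO and no-Arfgap1 medians.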
esBAF inh = blocks esBAF chromatin remodeling in mouse ES cells; Bmi1-luciferase knock-in reporter, 24 h; 100% = twice the neutral-well signal; reporter increase, % at 12.5 µM; 2% of 350,000 active; in the data active = activation above about 40%;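 also: 0% = median of the plate's neutral control wells and 100% = double that signal; a rise in the Bmi1 reporter signal indicates esBAF inhibition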
ASAP1 inh = inhibitors of human ASAP1 ArfGAP activity. inhibition, % at 16.5 µM. ASAP1-stimulated ARF1 GTP hydrolysis, GDP FP detection. 0.19% of 360,000 active; in the data active = inhibition above about 25%;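 also: 0% = vehicle with enzyme and substrate and 100% = no enzyme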
Target sequence (Q9ULH1 325-724 limits assumed): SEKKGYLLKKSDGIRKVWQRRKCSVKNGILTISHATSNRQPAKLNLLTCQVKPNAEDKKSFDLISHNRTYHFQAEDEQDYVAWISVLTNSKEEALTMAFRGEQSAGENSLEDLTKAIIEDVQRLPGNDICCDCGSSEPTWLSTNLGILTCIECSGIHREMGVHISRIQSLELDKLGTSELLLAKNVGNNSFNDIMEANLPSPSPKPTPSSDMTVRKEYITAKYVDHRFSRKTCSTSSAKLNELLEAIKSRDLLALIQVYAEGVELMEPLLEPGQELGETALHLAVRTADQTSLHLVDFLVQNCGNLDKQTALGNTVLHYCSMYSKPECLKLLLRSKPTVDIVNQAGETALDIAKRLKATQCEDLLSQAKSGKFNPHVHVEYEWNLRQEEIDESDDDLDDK
SMARCA2 activ = SMARCA2 function activation, primary screen. MG213 cells, MMTV-luciferase reporter, dexamethasone, overnight. activation, % at 9.1 µM. 1% of 370,000 active; in the data active = activation above about 7.8%;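 also: 0% = vehicle wells and 100% = reference activator wells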
Active calls of the source: *. Sampled rows, rich in hits. Any-hit rate of the full collection: about 2.6%.

For CC(=O)N(/N=C1/C(=O)Nc2ccccc21)c1ccccc1 the results were ARFGAP1 inhibitor 6, esBAF inh 45*, ASAP1 inh -7 and SMARCA2 activ 1.
Screening C[C@H](CO)N1C[C@H](C)[C@H](CN(C)C(=O)C2CCC2)Oc2ncc(-c3ccccc3F)cc2C1=O returned esBAF inh -3.
Screening COc1ccc(/C(C)=N/Nc2nccnc2Cl)cc1 returned ARFGAP1 inhibitor 5, esBAF inh 46*, ASAP1 inh 3 and SMARCA2 activ 7.9*.
For C[C@@H]1CN([C@@H](C)CO)C(=O)c2cc(NC(=O)C3CC3)ccc2O[C@H]1CN(C)S(=O)(=O)c1ccc(Cl)cc1 the results were esBAF inh -2.
`CN1CCN(C(=O)c2ccccc2-c2nc(-c3ccccc3)no2)CC1` gave ARFGAP1 inhibitor 3, esBAF inh 48*, ASAP1 inh -1 and SMARCA2 activ 5.
For COc1cc(/C=C2\C(=O)N(c3cccc(C(=O)O)c3)N=C2C)ccc1OCc1ccccc1 the results were ARFGAP1 inhibitor 0, esBAF inh 52*, ASAP1 inh -9 and SMARCA2 activ -2.
For Cc1nc(SCc2nc3ccccc3[nH]2)c2oc3cc([N+](=O)[O-])ccc3c2n1 the results were ARFGAP1 inhibitor 1, esBAF inh 49*, ASAP1 inh 12 and SMARCA2 activ 1.
Screening CNC(=O)C[C@H]1CC[C@@H]2[C@H](COc3ccc(NC(=O)Nc4ccc(Cl)cc4)cc3C(=O)N2C)O1 returned esBAF inh 3.
Screening O=C(Nc1ccc(Cl)cc1Cl)c1ccc2c(=O)n3c(nc2c1)CCC3 returned ARFGAP1 inhibitor 2, esBAF inh 43*, ASAP1 inh -4 and SMARCA2 activ 5.
For NC(=O)NC(=O)C(Nc1ccc(N2CCCCC2)cc1)c1ccccc1 (configuration not stated) the results were ARFGAP1 inhibitor 1, esBAF inh 51*, ASAP1 inh -7 and SMARCA2 activ -3.
`CCOc1ccc(N(CC(=O)Nc2ccc(C)cc2)S(C)(=O)=O)cc1` gave ARFGAP1 inhibitor 3, esBAF inh 80*, ASAP1 inh -8 and SMARCA2 activ 1.
For CCC(=O)N(C)C[C@@H]1Oc2cc(C#Cc3ccncc3)ccc2S(=O)(=O)N([C@@H](C)CO)C[C@H]1C the results were esBAF inh -6.
Screening C=CCn1c(NCc2ccccc2O)nc2ccccc21 returned ARFGAP1 inhibitor 2, esBAF inh 31, ASAP1 inh 5 and SMARCA2 activ 1.
For COc1nc(-c2ccccc2)ccc1-c1noc(-c2ccccc2)n1 the results were ARFGAP1 inhibitor -2, esBAF inh 44*, ASAP1 inh 4 and SMARCA2 activ 3.
For C[C@H]1CN([C@@H](C)CO)C(=O)c2cccc(NC(=O)Nc3ccccc3)c2O[C@@H]1CN(C)CC1CCCCC1 the results were esBAF inh -3.
`Nc1ccc2ccccc2c1N=Nc1ccccc1` gave ARFGAP1 inhibitor -1, esBAF inh 43*, ASAP1 inh 2 and SMARCA2 activ 7.
`O=C(NC(=S)NC1CCCCC1)c1ccccc1` gave ARFGAP1 inhibitor -8, esBAF inh 45*, ASAP1 inh -11 and SMARCA2 activ 4.
Screening C[C@@H]1CN([C@H](C)CO)S(=O)(=O)c2ccc(C#CC3CCCCC3)cc2O[C@@H]1CN(C)C(=O)Cc1ccncc1 returned esBAF inh 7.
c1ccc(CSc2ccc(-c3ccccn3)nn2)nc1 was read as ARFGAP1 inhibitor -6, ASAP1 inh -7 and SMARCA2 activ 4.
CCC(C)(C)C1CCC(=NNC(=O)c2ccoc2C)CC1 (configuration not stated) was read as ARFGAP1 inhibitor 0, esBAF inh 20, ASAP1 inh 12 and SMARCA2 activ 11*.
For CO[C@H]1CN(C)C(=O)c2ccc(NC(=O)NC(C)C)cc2OC[C@@H](C)N(Cc2cncnc2)C[C@@H]1C the results were esBAF inh 2.
COc1ccc(NC(=O)n2ncc3c(C)cccc32)cc1OC was read as ARFGAP1 inhibitor -10, esBAF inh 53*, ASAP1 inh -10 and SMARCA2 activ 6.
Clc1ccc(-c2ccc(SCc3ccccn3)nn2)cc1 was read as ARFGAP1 inhibitor 5, esBAF inh 51*, ASAP1 inh 4 and SMARCA2 activ 0.
`C[C@@H]1CN([C@H](C)CO)S(=O)(=O)c2ccc(C#CC(C)(C)O)cc2O[C@@H]1CN(C)C` gave esBAF inh 3.
`Cc1ccc2c(c1)C(c1ccncc1)=NNC(c1ccccc1)=N2` gave ARFGAP1 inhibitor 10, esBAF inh 25, ASAP1 inh -11 and SMARCA2 activ 2.
C[C@H]1CN([C@@H](C)CO)C(=O)c2cccc(NS(=O)(=O)c3cccs3)c2O[C@H]1CN(C)CC1CC1 was read as esBAF inh -3.
`Cn1ccc(C(=O)NC(=S)Nc2ccc([N+](=O)[O-])cc2O)n1` gave ARFGAP1 inhibitor 2, esBAF inh 69*, ASAP1 inh 17 and SMARCA2 activ 3.
`CCOC(=O)c1sc(=NC(=O)c2c(F)cccc2F)n(C)c1C` gave ARFGAP1 inhibitor 16, esBAF inh 54*, ASAP1 inh 16 and SMARCA2 activ 0.
Screening Cc1noc(C)c1NC(=O)Nc1ccc2c(c1)CC(=O)N([C@@H](C)CO)C[C@H](C)[C@@H](CN(C)S(=O)(=O)c1cn(C)cn1)O2 returned esBAF inh 0.
Screening O=C(O)CCC(=O)Nc1cccc(C(=O)Nc2ccc(Br)cc2)c1 returned ARFGAP1 inhibitor 2, esBAF inh 17, ASAP1 inh -5 and SMARCA2 activ 0.
For O=C(Nc1ccc(Cc2ccc(NC(=O)Nc3cccnc3)cc2)cc1)Nc1cccnc1 the results were ARFGAP1 inhibitor -2, esBAF inh 56*, ASAP1 inh 14 and SMARCA2 activ -1.
`C[C@@H]1CN([C@H](C)CO)C(=O)c2cccc(NS(=O)(=O)c3ccc(F)cc3)c2O[C@@H]1CN(C)C` gave esBAF inh -4.
For N#Cc1c(NC(=S)NC(=O)c2ccccc2)sc2c1CCC2 the results were ARFGAP1 inhibitor 7, esBAF inh 49*, ASAP1 inh -8 and SMARCA2 activ 1.
CCN(C[C@H]1N[C@H](CO)[C@H]1c1ccc(-c2cccc(C#N)c2)cc1)C(=O)COC was read as esBAF inh 2.
For COc1ccc(NC(=O)Nc2ccc3c(c2)C(=O)N([C@H](C)CO)C[C@@H](C)[C@@H](CN(C)Cc2ccc(Cl)c(Cl)c2)OCCCC[C@H](C)O3)cc1 the results were esBAF inh 0.
`Cc1ccccc1-c1nc(-c2ccc(NC(=O)c3ccc(Br)o3)cc2)no1` gave ARFGAP1 inhibitor -1, esBAF inh 49*, ASAP1 inh 4 and SMARCA2 activ 1.
O=C(c1ccccc1)c1ccc(N2CCCC2)cc1 was read as ARFGAP1 inhibitor 2, esBAF inh 60*, ASAP1 inh -11 and SMARCA2 activ 5.
Screening CCCc1ccc2oc(C(=O)N3CCC[C@H]3CO)c(C)c2c1 returned ARFGAP1 inhibitor 3, esBAF inh 57*, ASAP1 inh 10 and SMARCA2 activ 2.
COC(=O)c1ccc(NC(=S)Nc2ccccc2)cc1 was read as ARFGAP1 inhibitor -5, esBAF inh 9, ASAP1 inh -3 and SMARCA2 activ 2.
